Data: ChEMBL document CHEMBL2034895, “Antimicrobial metabolites from the Paracel Islands sponge Agelas mauritiana” (J Nat Prod, 2012)

Key:
Format in all cases: functional, organism-based
Cryptococcus neoformans = assay: Antifungal activity against Cryptococcus neoformans ATCC 90113 by M27A2 method
Leishmania donovani = assay: Antileishmanial activity against Leishmania donovani promastigotes after 72 hrs by alamar blue assay
Outline: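 L. donovani promastigote culture at 2 × 10^6 cells/mL was exposed to diluted compound in microplate wells and incubated at 26 °C for 72 h. Promastigote growth was read by Alamar blue. Pentamidine and amphotericin B were the reference drugs.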

Staphylococcus aureus [1] = assay: Antibacterial activity against Staphylococcus aureus ATCC 29213 by CLSI method
Staphylococcus aureus [2] = assay: Antibacterial activity against methicillin-resistant Staphylococcus aureus ATCC 33591 by CLSI method
Outline: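 Methicillin-resistant S. aureus ATCC 33591 tested by a modified CLSI (formerly NCCLS) susceptibility method. Ciprofloxacin was included as the control drug in each assay.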

Compound | IC50 (Cryptococcus neoformans) [µg/mL] | MIC (Cryptococcus neoformans) [µg/mL] | IC50 (Leishmania donovani) [µg/mL] | IC90 (Leishmania donovani) [µg/mL] | IC50 (Staphylococcus aureus [1]) [µg/mL] | MIC (Staphylococcus aureus [1]) [µg/mL] | IC50 (Staphylococcus aureus [2]) [µg/mL] | MIC (Staphylococcus aureus [2]) [µg/mL]
C=C1CC[C@@H]2C(C)(C)CCC[C@@]2(C)[C@@H]1CC/C(C)=C/C[n+]1cn(C)c2nc[nH]/c(=N\O)c21 | 5.94 | 10 | 29.3 | 34 |  |  |  | 
CC1=CCC[C@@H]2[C@@](C)(CC/C(C)=C/C[n+]3cn(C)c4nc[nH]/c(=N/O)c43)[C@H](C)CC[C@@]12C [AGELOXIME B] | 4.96 | 10 | 28.5 | 33.2 | 7.21 | 10 | 9.2 | 20
